Blank lines part the entries; values can stand above or below the molecule they belong to. Activity calls are given as the source filed them. No cut-off for these calls is given here.
Tests used:
Prolyl endopeptidase FAP [1] = target: T1, Prolyl endopeptidase FAP (Homo sapiens, UniProt Q12884); experiment: (§1) Prodrug activation assessed as recombinant human FAP-alpha mediated (S)-((3S,5R,8R,9S,10S,11S,13R,14S,17R)-11,14-dihydroxy-10,13-dimethyl-12-oxo-17-(2-oxo-2H-pyran-5-yl)hexadecahydro-1H-cyclopenta[a]phenanthren-3-yl) 2-amino-4-methylpentanoate formation by measuring intrinsic clearance after 90 mins by UPLC-MS/MS analysis; details: 1.5 h
T1 sequence (Q12884 whole entry): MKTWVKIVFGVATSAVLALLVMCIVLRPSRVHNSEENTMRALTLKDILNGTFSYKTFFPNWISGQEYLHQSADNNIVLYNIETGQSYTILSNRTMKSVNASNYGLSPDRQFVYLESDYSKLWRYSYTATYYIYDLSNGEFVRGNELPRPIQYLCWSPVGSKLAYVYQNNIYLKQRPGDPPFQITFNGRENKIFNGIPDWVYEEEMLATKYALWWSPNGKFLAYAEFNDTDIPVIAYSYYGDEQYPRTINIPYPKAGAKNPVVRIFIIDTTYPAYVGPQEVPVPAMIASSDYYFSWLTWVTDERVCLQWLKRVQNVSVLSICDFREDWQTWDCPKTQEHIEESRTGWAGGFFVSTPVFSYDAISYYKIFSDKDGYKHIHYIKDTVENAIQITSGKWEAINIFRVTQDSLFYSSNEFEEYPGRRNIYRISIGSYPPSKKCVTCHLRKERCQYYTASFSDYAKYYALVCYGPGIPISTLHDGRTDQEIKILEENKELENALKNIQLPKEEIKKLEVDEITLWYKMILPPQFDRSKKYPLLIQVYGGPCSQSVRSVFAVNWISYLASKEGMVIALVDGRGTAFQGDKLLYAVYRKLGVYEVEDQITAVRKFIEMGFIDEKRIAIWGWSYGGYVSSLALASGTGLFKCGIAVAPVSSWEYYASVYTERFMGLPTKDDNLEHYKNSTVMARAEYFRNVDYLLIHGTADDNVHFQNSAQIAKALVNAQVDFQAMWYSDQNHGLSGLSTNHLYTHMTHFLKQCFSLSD
Procedure, shortened: (§2)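 Prodrug at 0.625–40 μmol/L incubated with rhFAPα at 0.45 μg/mL and internal standard in 0.2 mL PBS, pH 7.4, at 37 °C for 90 min. Quenched with MeCN and spun at 18 000g for 15 min; product measured by UPLC-MS/MS. S50 and Vmax fitted with an allosteric sigmoidal model; CLint = Vmax/S50. Three independent experiments.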

Prolyl endopeptidase FAP [2] = target: T1, Prolyl endopeptidase FAP; experiment: Prodrug activation assessed as Vmax for recombinant human FAP-alpha mediated (S)-((3S,5R,8R,9S,10S,11S,13R,14S,17R)-11,14-dihydroxy-10,13-dimethyl-12-oxo-17-(2-oxo-2H-pyran-5-yl)hexadecahydro-1H-cyclopenta[a]phenanthren-3-yl) 2-amino-4-methylpentanoate formation after 90 mins by UPLC-MS/MS analysis; details: 1.5 h; procedure, shortened: as §2
Prolyl endopeptidase FAP [3] = target: T1, Prolyl endopeptidase FAP; experiment: as §1, with “concentration of test compound gives half-maximal activity” for “intrinsic clearance”; details: 1.5 h; procedure, shortened: as §2
[4] = Cytotoxicity in BMSC (unknown origin) assessed as cell viability at 1000 nmol/L after 72 hrs by MTT assay; format: cell-based; details: unidentified, 1 µM
Mus musculus [5] = experiment: Cardiotoxicity in BALB/C nude mouse xenografted with human MDA-MB-231 cells assessed as increase in interventricular septal systole dimension at 4 umol/kg, iv administered starting on day 5 measured after day 22 by echocardiography; format: toxicity, organism-based; details: in vivo
Procedure, shortened: (§3)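 MDA-MB-231 xenograft mice dosed iv daily in 5% HS15 from day 5, 22 days of treatment. Transthoracic echocardiography with a 21 MHz transducer under 1.5% isoflurane, supine position. M-mode images from parasternal short-axis view at papillary muscle level, used to derive LVIDd, LVIDs, IVSd and IVSs. n = 6, mean ± SEM, one-way ANOVA with Tukey's test.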

MDA-MB-435 = experiment: Antiproliferative activity against wild type human MDA-MB-435 cells expressing FAP-alpha incubated for 48 hrs by MTT assay; format: functional, cell-based; details: MDA-MB-435, 48 h
Procedure, shortened: (§4)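 Cells grown in DMEM with 10% FBS and 1% penicillin-streptomycin at 37 °C, 5% CO2; 10% heat-inactivated FBS used during cytotoxicity testing to exclude serum FAP activity. Viability read by MTT; IC50 as mean ± SEM of at least three independent experiments. Transfected lines were made from MDA-MB-231 with human FAPα plasmid or empty pCMV6-Entry vector and checked by Western blot at 48 h.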

Mus musculus [6] = experiment: Cardiotoxicity in BALB/C nude mouse xenografted with human MDA-MB-231 cells assessed as decrease in left ventricular internal systole dimension at 4 umol/kg, iv administered starting on day 5 measured after day 22 by echocardiography; format: toxicity, organism-based; details: in vivo; procedure, shortened: as §3
MDA-MB-231 [7] = experiment: Antitumor activity against human MDA-MB-231 cells xenografted in BALB/C nude mouse assessed as tumor regression at 4 umol/kg, iv administered starting on day 5 measured after day 22 by Ki67 staining-based assay; format: functional, organism-based
MDA-MB-231 [8] = experiment: Antiproliferative activity against FAP-alpha deficient human MDA-MB-231 cells incubated for 48 hrs by MTT assay; format: functional, cell-based; details: MDA-MB-231, 48 h; procedure, shortened: as §4
Mus musculus [9] = experiment: Acute toxicity in Kunming mouse assessed as mortality at 4 umol/kg, iv after 8 hrs post dose; format: organism-based; details: in vivo
Mus musculus [10] = experiment: Cardiotoxicity in BALB/C nude mouse xenografted with human MDA-MB-231 cells assessed as increase in interventricular septal diastole dimension at 4 umol/kg, iv administered starting on day 5 measured after day 22 by echocardiography; format: toxicity, organism-based; details: in vivo; procedure, shortened: as §3
Mus musculus [11] = experiment: Cardiotoxicity in BALB/C nude mouse xenografted with human MDA-MB-231 cells assessed as cytoplasmic vacuolization at 4 umol/kg, iv administered starting on day 5 measured after day 22 by hematoxylin-eosin staining-based assay; format: toxicity, organism-based; details: in vivo
Procedure, shortened: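 Xenograft mice (MDA-MB-231, female BALB/C nude) dosed iv daily in 5% HS15 from day 5. Heart fixed 24 h, paraffin-embedded, cut into 5 μm sections and stained with H&E. Vacuolization scored by a pathologist blind to treatment.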

MCF7 = experiment: Antiproliferative activity against FAP-alpha deficient human MCF7 cells incubated for 48 hrs by MTT assay; format: functional, cell-based; details: MCF7, 48 h; procedure, shortened: as §4
Mus musculus [12] = experiment: Cardiotoxicity in BALB/C nude mouse xenografted with human MDA-MB-231 cells assessed as decrease in left ventricular internal diastole dimension at 4 umol/kg, iv administered starting on day 5 measured after day 22 by echocardiography; format: toxicity, organism-based; details: in vivo; procedure, shortened: as §3
MDA-MB-231 [13] = experiment: Antitumor activity against human MDA-MB-231 cells xenografted in BALB/C nude mouse at 4 umol/kg, iv administered starting on day 5 measured after day 22 by Ki67 staining-based assay relative to control; format: functional
Procedure, shortened: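 Female BALB/C nude mice, MDA-MB-231 cells (1 × 10^7) injected subcutaneously in Matrigel–PBS 1:1. Daily iv dosing in 5% HS15 vehicle from day 5. Tumours fixed and paraffin-embedded, 5 μm sections, anti-Ki67 IHC, read blind by a pathologist. Proliferative index by image analysis, n = 6. Compared with 5% HS15 control by one-way ANOVA and Tukey's test.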

MDA-MB-231 [14] = experiment: Antiproliferative activity against human MDA-MB-231 cells assessed as decrease in cell viability at 62.5 to 500 nmol/L after 72 hrs by MTT assay; format: functional, cell-based
Mus musculus [15] = experiment: Cardiotoxicity in BALB/C nude mouse xenografted with human MDA-MB-231 cells assessed as increase in LDH level at 4 umol/kg, iv administered starting on day 5 measured after day 22; format: toxicity, organism-based; details: in vivo
Procedure, shortened: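 Xenograft-bearing mice dosed iv daily in 5% HS15. Blood taken by cardiac puncture before sacrifice and spun at 3000 rpm for 20 min at 4 °C to give serum. D-LDH activity measured by colorimetric kit. n = 6, one-way ANOVA with Tukey's test against HS15 control.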

[16] = Acute toxicity in iv dosed Kunming mouse measured less than 4 hrs post dose; format: organism-based; details: in vivo
Procedure, shortened: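 Kunming mice (22.0−28.0 g), half male and half female, 10 groups of n = 10. Single iv dose on day 1 across five levels per compound (prodrug 29.98–50.00 μmol/kg; arenobufagin 4.50–8.00 μmol/kg). Watched continuously for 8 h for abnormal behaviour and deaths, then intermittently for 2 weeks, and sacrificed day 14. LD50 by Bliss method.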

Prolyl endopeptidase FAP [17] = target: T1, Prolyl endopeptidase FAP; experiment: as §1, with “2-amino-3-methylbutanoate” for “2-amino-4-methylpentanoate”; details: 1.5 h; procedure, shortened: as §2

CL (Prolyl endopeptidase FAP [1]): 3.52 mL/min/mg
Vmax (Prolyl endopeptidase FAP [2]): 0.042 µmol/min/mg
S50 (Prolyl endopeptidase FAP [3]): 11.92 µmol/L
SMILES: CC(C)C[C@H](NC(=O)[C@@H]1CCCN1C(=O)CNC(=O)OCc1ccccc1)C(=O)O[C@H]1CC[C@@]2(C)[C@H](CC[C@@H]3[C@@H]2[C@H](O)C(=O)[C@]2(C)[C@@H](c4ccc(=O)oc4)CC[C@]32O)C1

SMILES: C[C@]12CC[C@H](O)C[C@H]1CC[C@@H]1[C@@H]2[C@H](O)C(=O)[C@]2(C)[C@@H](c3ccc(=O)oc3)CC[C@]12O
Activity [4]: Non-Toxic
Activity (Mus musculus [5]): Toxic
IC50 (MDA-MB-435): 22.4 nM
Activity (Mus musculus [6]): Toxic
Activity (MDA-MB-231 [7]): Active
IC50 (MDA-MB-231 [8]): 15.7 nM
Activity (Mus musculus [9]): Non-Toxic
Activity (Mus musculus [10]): Toxic
Activity (Mus musculus [11]): Toxic
IC50 (MCF7): 8.88 nM
Activity (Mus musculus [12]): Toxic
Activity (MDA-MB-231 [13]): 45 - 50%
Activity (MDA-MB-231 [14]): Active
Activity (Mus musculus [15]): Toxic
LD50 at 4 h [16]: 6.82 µmol/kg

CL (Prolyl endopeptidase FAP [17]): 1.27 mL/min/mg
SMILES: CC(C)[C@H](NC(=O)[C@@H]1CCCN1C(=O)CNC(=O)OCc1ccccc1)C(=O)O[C@H]1CC[C@@]2(C)[C@H](CC[C@@H]3[C@@H]2[C@H](O)C(=O)[C@]2(C)[C@@H](c4ccc(=O)oc4)CC[C@]32O)C1

From ChEMBL document CHEMBL4038302, “Fibroblast Activation Protein α Activated Tripeptide Bufadienolide Antitumor Prodrug with Reduced Cardiotoxicity” (J Med Chem, 2017)
